Here are results for two molecules from publication PMC6447837 (Cancer Science, 2019).

Assay [1] relates to Aspc‐1 cells. Put plainly: Annexin V/PI apoptosis assay. The format is cell-based, human. Conditions: 24 hours. The method in brief:
(§1)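 Cells were treated with a range of concentrations for 24 hours, washed with PBS, then stained with annexin V‑FITC and propidium iodide for 15 minutes in the dark. […] Early (annexin V) and late (PI) apoptotic cells are reported as percentages, mean of n = 3 with SD.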

The test system of assay [2] is Bxpc‐3 cells. Put plainly: Annexin V/PI apoptosis assay. The format is cell-based, human. The settings on record: 24 hours. The method in brief:
as §1

The subject of assay [3] is FOSL1. Put plainly: Western blot, FOSL1 expression in intact cells. The assay is classed as cell-based, human. Conditions: 10 PDAC cell lines, 12 hours. A general note: Immunoblotting shows a protein as a band on a membrane.
The test system of assay [4] is STAT3. Put plainly: Western blot, STAT3 phosphorylation. The format is cell-based, human. The settings on record: Aspc‐1 and Bxpc‐3 cells, 12 hours. The method in brief:
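Aspc-1 and Bxpc-3 cells were grown overnight in complete medium and treated with test compound for 12 h. Cells were lysed in RIPA buffer and protein was quantified. Lysates were run on SDS-PAGE and transferred to PVDF, then blocked 2 h in TBS-T with 5% non-fat milk. Blots were probed for pAKT Ser473, pERK Thr202/Tyr204, pSTAT3 Tyr705, the matching total proteins and β-actin. Detection was by enhanced chemiluminescence.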

For assay [5], the system named is Aspc‐1 xenograft. The assay is described as follows: Subcutaneous xenograft model. The assay is classed as in vivo, NOD‐SCID mice. The settings on record: Aspc‐1 model; LY‐1816 20 or 40 mg/kg/d p.o.; dasatinib 40 mg/kg/d p.o.; gemcitabine 80 mg/kg once a week. The method in brief: (§2)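 Female NOD‑SCID mice bearing s.c. right‑flank tumors (5 × 10⁶–1 × 10⁷ cells injected) were randomized at 100–200 mm³ (6–7 per group). They received test compound in 25% PEG400/5% DMSO/water by oral gavage once daily for 18 days, or vehicle. Tumors were measured by caliper every 3 days, with volume = length × width² × 0.5.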

Assay [6] relates to Bxpc‐3 xenograft. Put plainly: Subcutaneous xenograft model. The assay is classed as in vivo, NOD‐SCID mice. The settings on record: Bxpc‐3 model; LY‐1816 20 or 40 mg/kg/d p.o.; dasatinib 40 mg/kg/d p.o.; gemcitabine 80 mg/kg once a week. The procedure, abridged:
as §2

The subject of assay [7] is STAT3. The assay is described as follows: Immunohistochemistry of xenograft tumor tissues. The assay is classed as in vivo, NOD‐SCID mice. Conditions: Aspc‐1 and Bxpc‐3 models; LY‐1816 and dasatinib 40 mg/kg/d p.o., gemcitabine 80 mg/kg/wk; IHC. The procedure, abridged: (§3)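 Six-week-old female NOD-SCID mice received 5 × 10⁶ to 1 × 10⁷ cells s.c. in the right flank. Treatment began at about 200 mm³. Test compound (40 mg/kg/d) was given once daily by oral gavage in 25% PEG400 plus 5% DMSO in water. Tumors were resected at the end of dosing. Frozen sections were immunostained and imaged by light microscopy.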

Assay [8] concerns FOSL1. The assay is described as follows: Immunohistochemistry of xenograft tumor tissues. The assay is classed as in vivo, NOD‐SCID mice. The settings on record: Aspc‐1 and Bxpc‐3 models; LY‐1816 and dasatinib 40 mg/kg/d p.o., gemcitabine 80 mg/kg/wk; IHC. The method in brief: as §3
Assay [9] deals with Aspc‐1 cells. The assay is described as follows: Transwell invasion assay. The format is cell-based, human. The procedure, abridged: (§4)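 Inserts were precoated with polymerized collagen type I. Cells were seeded on the insert bottom in serum‑free medium with serial dilutions of test compound or vehicle, with 10% FBS medium in the lower chamber. After one day, cells were stained with calcein‑AM and optical sections taken at 10‑μm intervals. Invasion was scored as cells moving >20 μm into collagen; n = 3, mean with SD.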

Assay [10] has as its system Bxpc‐3 cells. The assay is described as follows: Transwell invasion assay. The format is cell-based, human. The procedure, abridged:
as §4

Assay [11] concerns the target Src (Homo sapiens, UniProt P12931). The format is cell-based. Conditions: 10 PDAC cell lines; 12 hours; western blot.
Assay [12] has as its system Src. Put plainly: Immunohistochemistry of xenograft tumor tissues. The assay is classed as in vivo, NOD‐SCID mice. The settings on record: Aspc‐1 and Bxpc‐3 models; LY‐1816 and dasatinib 40 mg/kg/d p.o., gemcitabine 80 mg/kg/wk; IHC.
Assay [13] concerns cleaved caspase‐3. Put plainly: Immunohistochemistry of xenograft tumor tissues. The format is in vivo, NOD‐SCID mice. Conditions: xenograft models; LY‐1816 40 mg/kg/d p.o., gemcitabine 80 mg/kg/wk; IHC. The method in brief:
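Aspc‑1 or Bxpc‑3 s.c. tumors in NOD‑SCID mice were dosed p.o. daily from about 200 mm³, with vehicle controls. At study end, tumors were resected. Frozen sections were immunostained and imaged by light microscopy, and cleaved caspase‑3‑positive cells were counted.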

In assay [14] the test system is Aspc‐1 cells. Put plainly: Wound healing assay. The format is cell-based, human. Conditions: 18 hours.
In assay [15] the test system is Bxpc‐3 cells. Put plainly: Wound healing assay. The assay is classed as cell-based, human. Conditions: 18 hours.

Src (Homo sapiens, UniProt P12931), sequence (P12931 whole entry): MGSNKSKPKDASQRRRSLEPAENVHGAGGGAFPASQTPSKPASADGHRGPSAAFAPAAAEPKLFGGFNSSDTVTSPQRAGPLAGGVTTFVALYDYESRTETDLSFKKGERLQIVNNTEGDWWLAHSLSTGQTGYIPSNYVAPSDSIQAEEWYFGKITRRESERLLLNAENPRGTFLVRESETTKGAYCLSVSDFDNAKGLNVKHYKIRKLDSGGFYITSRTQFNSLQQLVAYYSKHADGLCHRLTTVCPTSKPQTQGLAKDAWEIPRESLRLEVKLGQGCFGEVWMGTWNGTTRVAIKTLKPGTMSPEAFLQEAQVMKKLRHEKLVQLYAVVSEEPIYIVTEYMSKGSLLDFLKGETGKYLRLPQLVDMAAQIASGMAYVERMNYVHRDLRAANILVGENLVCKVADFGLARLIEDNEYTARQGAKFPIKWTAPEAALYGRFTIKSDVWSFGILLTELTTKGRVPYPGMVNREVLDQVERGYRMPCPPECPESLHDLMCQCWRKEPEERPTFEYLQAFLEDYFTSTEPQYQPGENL

`Cc1nc(Nc2ncc(C(=O)Nc3c(C)cccc3Cl)s2)cc(N2CCN(CCO)CC2)n1` [dasatinib]: the “apoptosis (annexin V and PI‐positive populations)” value in [1] and in assay [2] was “also could induce apoptosis” throughout. Besides, in assay [3], the FOSL1 expression entry is given as “slight influence on FOSL1 expression”. For the same molecule, the “phosphorylation of STAT3” value in [4] was “very weak or no impact on the phosphorylation of STAT3”. Further, the antitumor activity result in [5] and in assay [6] was “also showed antitumor activities” in each case. Also, the “phosphorylation of STAT3 in tumor tissues” value in assay [7] is given as “very weak or no influence on the phosphorylation of STAT3 or the expression of FOSL1”. In addition, the “expression of FOSL1 in tumor tissues” value in assay [8] is “very weak or no influence on the phosphorylation of STAT3 or the expression of FOSL1”. Besides, the cell invasion result in assay [9] and in [10] was “poor ability to block cell invasion” throughout.

`Nc1ccn([C@@H]2O[C@H](CO)[C@@H](O)C2(F)F)c(=O)n1` [gemcitabine, reference compound]: the “apoptosis (annexin V and PI‐positive populations)” value in assay [1] and in [2] was “also could induce apoptosis” in each case. In addition, in assay [11], the “phosphorylation of Src” value was “little inhibitory effect against Src and FOSL1 expression”. In addition, the FOSL1 expression entry in assay [3] was “little inhibitory effect against Src and FOSL1 expression”. Moreover, the antitumor activity result in [5] and in assay [6] was “also showed antitumor activities” in each case. Also, the “phosphorylation of Src in tumor tissues” value in assay [12] is “did not evidently inhibit the activities of Src or STAT3, nor FOSL1 expression”. Besides, the “phosphorylation of STAT3 in tumor tissues” value in assay [7] was “did not evidently inhibit the activities of Src or STAT3, nor FOSL1 expression”. In addition, the “expression of FOSL1 in tumor tissues” value in assay [8] is on record as “did not evidently inhibit the activities of Src or STAT3, nor FOSL1 expression”. The “cleaved caspase‐3 stain in tumor tissues” value in assay [13] was “increase in the number of cleaved caspase‐3‐positive cells”. The cell migration entry in [14] and in assay [15] was “very weak activity in blocking cell migration” each time. For the same molecule, the cell invasion result in assay [9] and in [10] was “poor ability to block cell invasion” throughout.
